Values belong to the compound of their own block, whether it stands above or below them.
Assays:
Renin [1] = target: T1, Renin (Homo sapiens, UniProt P00797); experiment: Inhibition of human recombinant renin using Q-FRET substrate after 3 hrs by fluorescence assay
T1 sequence (P00797 whole entry): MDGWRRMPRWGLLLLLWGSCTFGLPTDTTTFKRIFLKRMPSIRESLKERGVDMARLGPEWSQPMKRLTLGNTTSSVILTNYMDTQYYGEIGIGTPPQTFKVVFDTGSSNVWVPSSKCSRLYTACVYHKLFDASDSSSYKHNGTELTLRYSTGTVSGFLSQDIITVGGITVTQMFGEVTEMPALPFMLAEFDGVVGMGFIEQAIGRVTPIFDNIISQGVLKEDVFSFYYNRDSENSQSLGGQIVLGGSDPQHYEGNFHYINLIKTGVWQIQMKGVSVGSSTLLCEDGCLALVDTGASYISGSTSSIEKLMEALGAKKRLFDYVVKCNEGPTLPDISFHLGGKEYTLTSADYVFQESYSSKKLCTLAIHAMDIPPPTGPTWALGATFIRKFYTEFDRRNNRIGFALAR

[2] = Oral bioavailability in Sprague-Dawley rat at 20 mg/kg; type: ADME, organism-based; conditions: in vivo
CYP3A4 [3] = target: T2, CYP3A4 (Homo sapiens, UniProt P08684); experiment: Reversible inhibition of CYP3A4 assessed as conversion of testosterone to 6-beta-hydroxytestosterone at 10 uM relative to control; type: ADME; conditions: probe testosterone
Canis familiaris [4] = experiment: Cardiotoxicity in anesthetized, vagotomized and ventilated Mongrel dog assessed as prolongation of PR intervals at 10 mg/kg, iv after 1.5 hrs relative to baseline; type: toxicity, organism-based, Canis lupus familiaris; parameters: dose 10 mg/kg, route intravenous; conditions: in vivo
How it was run: (§1)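 Anesthetized, vagotomized, ventilated mongrel dogs received an iv infusion of 10 mpk over 1.5 h. QTc, PR and QRS intervals were recorded as percentage change from baseline, and plasma concentration (µM) was measured.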

Rattus norvegicus [5] = experiment: Cardiotoxicity in cardiac electrophysiology rat model assessed as prolongation of PR intervals at 10 mg/kg, iv after 0.5 hrs relative to baseline; type: toxicity, organism-based, Heart; parameters: dose 10 mg/kg, route intravenous; conditions: in vivo
How it was run: (§2)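 Rat electrophysiology model dosed at 10 mpk over 0.5 h. PR and QRS prolongation expressed as percentage change from baseline; plasma concentration (µM) recorded.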

Renin [6] = target: T1, Renin; experiment: Inhibition of renin in human plasma using Q-FRET substrate pretreated for 10 mins before substrate addition measured after 1 hr
[7] = Plasma concentration in anesthetized, vagotomized and ventilated Mongrel dog at 10 mg/kg, iv after 1.5 hrs; type: ADME, organism-based, Canis lupus familiaris; parameters: dose 10 mg/kg, route intravenous; how it was run: as §1
Canis familiaris [8] = experiment: Cardiotoxicity in anesthetized, vagotomized and ventilated Mongrel dog assessed as prolongation of QRS intervals at 10 mg/kg, iv after 1.5 hrs relative to baseline; type: toxicity, organism-based, Canis lupus familiaris; parameters: dose 10 mg/kg, route intravenous; conditions: in vivo; how it was run: as §1
Canis familiaris [9] = experiment: Cardiotoxicity in anesthetized, vagotomized and ventilated Mongrel dog assessed as prolongation of QTc intervals at 10 mg/kg, iv after 1.5 hrs relative to baseline; type: toxicity, organism-based, Canis lupus familiaris; parameters: dose 10 mg/kg, route intravenous; conditions: in vivo; how it was run: as §1
Rattus norvegicus [10] = experiment: Cardiotoxicity in cardiac electrophysiology rat model assessed as prolongation of QRS intervals at 10 mg/kg, iv after 0.5 hrs relative to baseline; type: toxicity, organism-based, Heart; parameters: dose 10 mg/kg, route intravenous; conditions: in vivo; how it was run: as §2
[11] = Plasma concentration in cardiac electrophysiology rat model at 10 mg/kg, iv after 0.5 hrs; type: ADME, organism-based; parameters: dose 10 mg/kg, route intravenous; how it was run: as §2
[12] = target: Voltage-gated inwardly rectifying potassium channel KCNH2 (Homo sapiens, UniProt Q12809); experiment: Inhibition of human ERG
CYP3A4 [13] = target: T2, CYP3A4; experiment: Time dependent inhibition of CYP3A4 assessed as conversion of testosterone to 6-beta-hydroxytestosterone at 10 uM relative to control; type: ADME; conditions: probe testosterone
How it was run: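 Rate of CYP3A4 conversion of testosterone (250 μM) to 6-β-hydroxytestosterone measured before and after a 30 min incubation with compound at 10 μM (in DMSO). Difference expressed as % loss.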

Cytochrome P450 3A4 [14] = target: T3, Cytochrome P450 3A4 (Homo sapiens, UniProt P08684); experiment: Time dependent inhibition of CYP3A4 assessed as conversion of testosterone to 6-beta-hydroxytestosterone; type: ADME
How it was run: (§3)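 Time-dependent CYP3A4 inhibition (testosterone to 6-β-hydroxytestosterone).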

[15] = Volume of distribution at steady state in Beagle dog at 3 mg/kg, po and 1 mg/kg, iv; type: ADME, organism-based, Canis lupus familiaris; conditions: in vivo, read-out: Vdss
[16] = Volume of distribution at steady state in Sprague-Dawley rat at 20 mg/kg, po and 5 mg/kg, iv; conditions: in vivo, read-out: Vdss
[17] = Half life in cynomolgus monkey at 3 mg/kg, po and 1 mg/kg, iv; type: ADME, organism-based, Macaca fascicularis; conditions: in vivo
[18] = Half life in Beagle dog at 3 mg/kg, po and 1 mg/kg, iv; type: ADME, organism-based, Canis lupus familiaris; conditions: in vivo
[19] = AUC in cynomolgus monkey at 3 mg/kg, po; type: ADME, organism-based, Macaca fascicularis; parameters: dose 3 mg/kg, route oral; conditions: plasma
[20] = Half life in Sprague-Dawley rat at 20 mg/kg, po and 5 mg/kg, iv; conditions: in vivo
[21] = Oral bioavailability in Beagle dog at 3 mg/kg; type: ADME, organism-based, Canis lupus familiaris; conditions: in vivo
[22] = AUC in Sprague-Dawley rat at 20 mg/kg, po; type: ADME, organism-based; parameters: dose 20 mg/kg, route oral; conditions: plasma
[23] = Clearance in cynomolgus monkey at 3 mg/kg, po and 1 mg/kg, iv; type: ADME, organism-based, Macaca fascicularis; conditions: in vivo
[24] = AUC in Beagle dog at 3 mg/kg, po; type: ADME, organism-based, Canis lupus familiaris; parameters: dose 3 mg/kg, route oral; conditions: plasma
[25] = Oral bioavailability in cynomolgus monkey at 3 mg/kg; type: ADME, organism-based, Macaca fascicularis; conditions: in vivo
[26] = Clearance in Sprague-Dawley rat at 20 mg/kg, po and 5 mg/kg, iv; conditions: in vivo
[27] = Volume of distribution at steady state in cynomolgus monkey at 3 mg/kg, po and 1 mg/kg, iv; type: ADME, organism-based, Macaca fascicularis; conditions: in vivo, read-out: Vdss
Liver microsomes [28] = experiment: Covalent binding in human liver microsomes assessed per mg of protein at 10 uM after 60 mins in presence of NADPH; type: ADME, Microsome; conditions: 1 h
How it was run: (§4)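 Test compound at 10 μM was incubated for 60 min (n = 3) with human liver microsomes at 1 mg protein/mL, with or without 1 mM NADPH. Covalent binding reported as pmole eq/mg at 1 h.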

Rattus norvegicus [29] = experiment: Antihypertensive activity in double transgenic rat model assessed as duration in reduction of blood pressure at 10 mg/kg, po; type: functional
[30] = Clearance in Beagle dog at 3 mg/kg, po and 1 mg/kg, iv; type: ADME, organism-based, Canis lupus familiaris; conditions: in vivo
Cytochrome P450 3A4 [31] = target: T3, Cytochrome P450 3A4; experiment: Time dependent inhibition of CYP3A4 assessed as conversion of testosterone to 6-beta-hydroxytestosterone preincubated for 30 mins; type: ADME; how it was run: as §3
Rattus norvegicus [32] = experiment: Antihypertensive activity in double transgenic rat model assessed as reduction of blood pressure at 10 mg/kg, po; type: functional
Cytochrome P450 3A4 [33] = target: T3, Cytochrome P450 3A4; experiment: Reversible inhibition of CYP3A4 assessed as conversion of testosterone to 6-beta-hydroxytestosterone; type: ADME
Liver microsomes [34] = experiment: Covalent binding in human liver microsomes assessed per mg of protein at 10 uM after 60 mins in absence of NADPH; type: ADME, Microsome; conditions: 1 h; how it was run: as §4
[35] = target: Voltage-dependent L-type calcium channel subunit alpha-1C (Homo sapiens, UniProt Q13936); experiment: Inhibition of human Cav1.2
[36] = target: Sodium channel protein type 5 subunit alpha (Homo sapiens, UniProt Q14524); experiment: Inhibition of human Nav1.5
[37] = Oral bioavailability in Sprague-Dawley rat at 30 mg/kg; type: ADME, organism-based; conditions: in vivo
[38] = Solubility of the compound in water; type: physicochemical; conditions: buffer

T3 sequence (P08684 whole entry): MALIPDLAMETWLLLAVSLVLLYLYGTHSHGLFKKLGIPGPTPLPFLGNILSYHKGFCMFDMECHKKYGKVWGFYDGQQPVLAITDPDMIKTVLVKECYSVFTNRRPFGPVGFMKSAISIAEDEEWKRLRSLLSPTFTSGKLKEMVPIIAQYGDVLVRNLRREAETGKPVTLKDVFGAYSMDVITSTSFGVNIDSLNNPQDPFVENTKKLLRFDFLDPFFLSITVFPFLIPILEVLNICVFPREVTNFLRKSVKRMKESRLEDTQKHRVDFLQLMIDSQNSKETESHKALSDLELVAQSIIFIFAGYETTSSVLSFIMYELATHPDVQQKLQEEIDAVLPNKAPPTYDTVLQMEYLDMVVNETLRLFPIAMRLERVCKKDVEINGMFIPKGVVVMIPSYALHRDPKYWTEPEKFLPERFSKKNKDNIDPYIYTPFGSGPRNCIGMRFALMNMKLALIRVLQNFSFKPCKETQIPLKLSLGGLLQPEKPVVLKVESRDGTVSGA
T2 sequence (P08684 whole entry): as above
Chain of Voltage-gated inwardly rectifying potassium channel KCNH2 (Q12809 whole entry): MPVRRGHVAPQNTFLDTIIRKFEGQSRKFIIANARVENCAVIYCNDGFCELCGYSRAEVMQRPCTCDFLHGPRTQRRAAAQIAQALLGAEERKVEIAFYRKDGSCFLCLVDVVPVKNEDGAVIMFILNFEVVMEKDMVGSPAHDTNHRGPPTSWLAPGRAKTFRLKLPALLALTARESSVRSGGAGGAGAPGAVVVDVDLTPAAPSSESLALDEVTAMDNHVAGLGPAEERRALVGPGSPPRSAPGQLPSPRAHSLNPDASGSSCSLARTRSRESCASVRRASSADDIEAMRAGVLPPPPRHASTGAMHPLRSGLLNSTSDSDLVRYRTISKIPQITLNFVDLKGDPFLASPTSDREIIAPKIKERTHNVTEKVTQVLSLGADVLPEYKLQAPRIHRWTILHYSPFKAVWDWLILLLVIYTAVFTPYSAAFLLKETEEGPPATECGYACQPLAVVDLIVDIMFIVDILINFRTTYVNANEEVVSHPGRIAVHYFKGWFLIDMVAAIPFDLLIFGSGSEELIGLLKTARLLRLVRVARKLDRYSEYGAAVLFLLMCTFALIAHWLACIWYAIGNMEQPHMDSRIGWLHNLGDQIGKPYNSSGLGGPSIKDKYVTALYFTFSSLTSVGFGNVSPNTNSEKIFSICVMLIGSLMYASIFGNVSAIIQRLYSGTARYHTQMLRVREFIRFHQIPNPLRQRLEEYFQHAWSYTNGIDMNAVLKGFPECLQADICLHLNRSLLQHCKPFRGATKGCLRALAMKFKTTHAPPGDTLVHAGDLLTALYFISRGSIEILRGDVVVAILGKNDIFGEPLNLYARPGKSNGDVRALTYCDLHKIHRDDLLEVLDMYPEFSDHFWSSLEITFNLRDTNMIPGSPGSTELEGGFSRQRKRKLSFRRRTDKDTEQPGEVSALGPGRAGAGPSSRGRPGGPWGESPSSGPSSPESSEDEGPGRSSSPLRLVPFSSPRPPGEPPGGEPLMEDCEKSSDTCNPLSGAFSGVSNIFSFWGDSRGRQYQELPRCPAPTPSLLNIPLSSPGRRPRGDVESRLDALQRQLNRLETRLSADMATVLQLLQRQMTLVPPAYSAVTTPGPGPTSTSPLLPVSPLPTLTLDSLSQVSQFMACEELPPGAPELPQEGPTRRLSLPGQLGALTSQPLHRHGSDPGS
Chain of Voltage-dependent L-type calcium channel subunit alpha-1C (Q13936 whole entry): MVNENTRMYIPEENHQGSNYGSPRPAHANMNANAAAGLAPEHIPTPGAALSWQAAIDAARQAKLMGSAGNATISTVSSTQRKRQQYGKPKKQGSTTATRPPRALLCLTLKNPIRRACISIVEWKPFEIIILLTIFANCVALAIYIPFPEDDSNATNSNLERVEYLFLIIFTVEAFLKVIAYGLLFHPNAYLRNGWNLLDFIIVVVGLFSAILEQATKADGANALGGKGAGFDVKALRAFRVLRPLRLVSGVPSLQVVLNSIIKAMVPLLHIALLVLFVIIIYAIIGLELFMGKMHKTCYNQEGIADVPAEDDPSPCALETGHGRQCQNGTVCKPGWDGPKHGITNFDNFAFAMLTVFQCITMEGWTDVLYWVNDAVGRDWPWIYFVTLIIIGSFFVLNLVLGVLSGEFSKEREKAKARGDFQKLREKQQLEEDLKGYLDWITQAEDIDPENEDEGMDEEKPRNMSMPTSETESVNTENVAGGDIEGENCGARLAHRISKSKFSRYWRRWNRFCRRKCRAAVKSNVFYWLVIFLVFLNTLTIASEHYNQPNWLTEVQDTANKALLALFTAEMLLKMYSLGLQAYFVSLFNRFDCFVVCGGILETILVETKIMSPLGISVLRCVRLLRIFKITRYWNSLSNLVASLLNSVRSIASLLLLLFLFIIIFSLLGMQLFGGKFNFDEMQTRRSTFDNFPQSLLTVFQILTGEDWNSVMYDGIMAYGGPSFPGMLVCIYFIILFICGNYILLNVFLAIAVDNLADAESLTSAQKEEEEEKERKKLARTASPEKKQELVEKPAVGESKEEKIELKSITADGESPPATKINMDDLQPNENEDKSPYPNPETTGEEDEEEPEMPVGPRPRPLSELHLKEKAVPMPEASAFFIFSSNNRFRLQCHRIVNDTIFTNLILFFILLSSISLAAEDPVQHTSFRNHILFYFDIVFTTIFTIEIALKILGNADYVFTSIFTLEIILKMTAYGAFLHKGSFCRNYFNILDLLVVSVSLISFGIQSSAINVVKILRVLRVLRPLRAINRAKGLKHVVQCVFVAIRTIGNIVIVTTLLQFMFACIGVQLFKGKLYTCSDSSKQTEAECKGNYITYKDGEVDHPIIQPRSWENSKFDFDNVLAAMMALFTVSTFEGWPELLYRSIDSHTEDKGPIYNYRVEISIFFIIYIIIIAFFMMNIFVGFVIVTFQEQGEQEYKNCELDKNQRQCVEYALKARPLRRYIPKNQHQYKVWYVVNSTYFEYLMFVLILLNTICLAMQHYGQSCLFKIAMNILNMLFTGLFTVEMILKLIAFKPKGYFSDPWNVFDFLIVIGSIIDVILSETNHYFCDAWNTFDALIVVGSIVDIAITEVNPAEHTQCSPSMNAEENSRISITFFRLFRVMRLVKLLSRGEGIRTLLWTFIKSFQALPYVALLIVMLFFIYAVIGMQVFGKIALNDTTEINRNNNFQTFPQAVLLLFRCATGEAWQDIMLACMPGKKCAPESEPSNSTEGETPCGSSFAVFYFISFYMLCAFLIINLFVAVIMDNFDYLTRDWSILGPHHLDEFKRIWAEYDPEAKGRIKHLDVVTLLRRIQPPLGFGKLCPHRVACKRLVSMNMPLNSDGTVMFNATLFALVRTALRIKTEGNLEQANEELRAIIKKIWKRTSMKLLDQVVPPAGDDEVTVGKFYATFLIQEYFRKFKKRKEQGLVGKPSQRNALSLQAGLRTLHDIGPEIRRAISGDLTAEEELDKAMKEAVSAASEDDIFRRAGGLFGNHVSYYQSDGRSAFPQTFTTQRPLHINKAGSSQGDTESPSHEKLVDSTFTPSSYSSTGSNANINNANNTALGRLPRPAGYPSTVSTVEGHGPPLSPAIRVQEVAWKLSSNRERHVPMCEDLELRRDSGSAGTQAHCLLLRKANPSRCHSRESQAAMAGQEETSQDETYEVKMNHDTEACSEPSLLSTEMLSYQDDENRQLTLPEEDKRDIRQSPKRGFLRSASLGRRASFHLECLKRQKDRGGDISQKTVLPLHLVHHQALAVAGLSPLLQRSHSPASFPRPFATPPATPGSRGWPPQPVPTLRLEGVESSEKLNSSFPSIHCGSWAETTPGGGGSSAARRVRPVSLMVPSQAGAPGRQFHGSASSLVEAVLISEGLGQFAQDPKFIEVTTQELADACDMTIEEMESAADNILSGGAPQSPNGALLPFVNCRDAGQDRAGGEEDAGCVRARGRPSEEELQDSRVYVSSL

IC50 (Renin [1]): 0.3 nM
bioavailability [2]: 24%
activity % at 10 µM (CYP3A4 [3]): 53%
IC50 (Renin [6]): 1.3 nM
concentration at 1.5 h [7]: 15 µM
concentration at 0.5 h [11]: 7.4 µM
inhibition at 10 µM (CYP3A4 [13]): 16%
Structure (SMILES): COCCCc1cc(Cl)c(Cl)c(CN(C(=O)[C@H]2CNCC[C@@H]2c2ccn(C)c(=O)c2)C2CC2)c1
Activity (Canis familiaris [4]): 50%
Activity (Rattus norvegicus [5]): 35%
Activity (Canis familiaris [8]): 33%
Activity (Canis familiaris [9]): 10%
Activity (Rattus norvegicus [10]): 54%
Ki [12]: 4800 nM

IC50 (Cytochrome P450 3A4 [14]): 20000 nM
Vd [15]: 4.5 L/kg
Vd [16]: 17 L/kg
IC50 (Renin [1]): 1 nM
half-life [17]: 7.8 h
bioavailability [2]: 30%
half-life [18]: 13.7 h
AUC [19]: 0.9 µM·h
half-life [20]: 5.2 h
bioavailability [21]: 36%
activity % at 10 µM (CYP3A4 [3]): 22%
IC50 (Renin [6]): 2.4 nM
AUC [22]: 4.2 µM·h
clearance [23]: 14 mL/min/kg
concentration at 1.5 h [7]: 9.3 µM
AUC [24]: 2.1 µM·h
bioavailability [25]: 14%
clearance [26]: 67 mL/min/kg
Vd [27]: 4.8 L/kg
concentration at 0.5 h [11]: 7.9 µM
Activity (Liver microsomes [28]): 34.5 pmolequiv
clearance [30]: 16 mL/min/kg
IC50 (Cytochrome P450 3A4 [31]): 16000 nM
IC50 (Cytochrome P450 3A4 [33]): 6500 nM
Activity (Liver microsomes [34]): 8.3 pmolequiv
inhibition at 10 µM (CYP3A4 [13]): 0%
Structure (SMILES): COCCCc1cc(CN(C(=O)[C@H]2CNCC[C@@H]2c2ccn(C)c(=O)c2)C2CC2)cc(Br)c1C
Activity (Canis familiaris [4]): 5%
Activity (Rattus norvegicus [5]): 16%
Activity (Canis familiaris [8]): 4%
Activity (Canis familiaris [9]): 0%
Activity (Rattus norvegicus [10]): 14%
Ki [12]: 18000 nM
Time (Rattus norvegicus [29]): 24 h
Activity (Rattus norvegicus [32]): 35 mmHg

IC50 (Renin [1]): 2.3 nM
bioavailability [37]: 8%
IC50 (Renin [6]): 5.2 nM
concentration at 1.5 h [7]: 25 µM
concentration at 0.5 h [11]: 12.7 µM
inhibition at 10 µM (CYP3A4 [13]): 45%
Structure (SMILES): COCCCn1cc(CN(C(=O)[C@H]2CNCC[C@@H]2c2ccn(C)c(=O)c2)C2CC2)c2ccccc21
IC50 [35]: > 30000 nM
IC50 [36]: > 30000 nM
Activity (Canis familiaris [4]): 14%
Activity (Rattus norvegicus [5]): 23%
Activity (Canis familiaris [8]): 12%
Activity (Canis familiaris [9]): 6%
Activity (Rattus norvegicus [10]): 30%

solubility [38]: soluble
Structure (SMILES): COCCCc1cc(CN(C(=O)[C@H]2CNCC[C@@H]2c2ccn(C)c(=O)c2)C2CC2)cc(Br)c1C.Cl
